Reference: ChEMBL document CHEMBL1135620, “Cyclosporins: structure-activity relationships for the inhibition of the human FPR1 formylpeptide receptor” (J Med Chem, 2002)

Key:
[1] = target: T1, fMet-Leu-Phe receptor (Homo sapiens, UniProt P21462); experiment: Inhibitory activity against human formylpeptide receptor (FPR) of human leukemia HL-60 cells; assay type: cell-based
T1 sequence (P21462 whole entry): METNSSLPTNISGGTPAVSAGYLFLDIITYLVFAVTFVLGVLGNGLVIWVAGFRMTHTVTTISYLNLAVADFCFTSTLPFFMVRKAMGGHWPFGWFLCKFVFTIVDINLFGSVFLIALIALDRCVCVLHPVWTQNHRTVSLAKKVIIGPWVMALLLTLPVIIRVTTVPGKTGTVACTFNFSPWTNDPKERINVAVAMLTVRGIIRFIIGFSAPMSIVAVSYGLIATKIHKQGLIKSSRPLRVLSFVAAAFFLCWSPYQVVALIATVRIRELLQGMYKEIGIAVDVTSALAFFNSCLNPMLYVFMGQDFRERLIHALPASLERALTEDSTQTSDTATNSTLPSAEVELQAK
Summary of the method: (§1)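 HL-60 cells differentiated 48 h with 0.2 mM dibutyryl cAMP, washed, then treated with 5 μM cytochalasin B (5–10 min, 37 °C). Stimulated 10 min with 30 nM f-MLF. N-acetyl-β-D-glucosaminidase release read at 410 nm on p-nitrophenyl substrate after spontaneous-release subtraction. Duplicate wells; IC20/IC50 as mean ± SD of independent experiments.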

[2] = target: T2, fMet-Leu-Phe receptor (Homo sapiens) (UniProt P21462); experiment: Inhibitory activity against Human formylpeptide receptor (FPR) of human leukemia HL-60 cells; assay type: cell-based; summary of the method: as §1
T2 sequence (whole entry): T1 sequence (P21462 whole entry)

Row | IC20 [2] | SMILES | also measured
1 |  | C/C=C/C[C@@H](C)[C@@H](O)[C@H]1C(=O)N[C@@H](CC)C(=O)N(C)CC(=O)N(C)[C@@H](CC(C)C)C(=O)N[C@@H](C(C)C)C(=O)N(C)[C@@H](CC(C)C)C(=O)N[C@@H](C)C(=O)N[C@H](C)C(=O)N(C)[C@@H](CC(C)C)C(=O)N(C)[C@@H](CC(C)C)C(=O)N(C)[C@@H]([C@@H](C)CC)C(=O)N1C | IC50 ([1]; hl-60): > 10000 nM
2 |  | C/C=C/C[C@@H](C)C[C@H]1C(=O)N[C@@H](CC)C(=O)N(C)CC(=O)N(C)[C@@H](CC(C)C)C(=O)N[C@@H](C(C)C)C(=O)N(C)[C@@H](CC(C)C)C(=O)N[C@@H](C)C(=O)N[C@H](C)C(=O)N(C)[C@@H](CC(C)C)C(=O)N(C)[C@@H](CC(C)C)C(=O)N(C)[C@@H](C(C)C)C(=O)N1C | IC50 [1]: > 10000 nM
3 | > 10000 nM | CC[C@@H]1NC(=O)[C@H](C2CCCCC2C)N(C)C(=O)[C@H](C(C)C)N(C)C(=O)[C@H](CC(C)C)N(C)C(=O)[C@H](CC(C)C)N(C)C(=O)[C@@H](C)NC(=O)[C@@H](C)NC(=O)[C@@H](CC(C)C)N(C)C(=O)[C@@H](C(C)C)NC(=O)[C@@H](CC(C)C)N(C)C(=O)CN(C)C1=O (stereo partly specified) | 
4 | 1400 nM | C/C=C/C[C@@H](C)[C@@H](O)[C@H]1C(=O)N[C@@H](C(C)C)C(=O)N(C)CC(=O)N(C)[C@H](CC(C)C)C(=O)N[C@H](C(C)C)C(=O)N(C)[C@H](CC(C)C)C(=O)N[C@@H](C)C(=O)N[C@H](C)C(=O)N(C)[C@@H](CC(C)C)C(=O)N[C@@H](CC(C)C)C(=O)N(C)[C@@H](C(C)C)C(=O)N1C | 
5 | 1000 nM | CC/C=C/C[C@@H](C)[C@@H](O)[C@H]1C(=O)N[C@@H](CC)C(=O)N(C)CC(=O)N(C)[C@@H]([C@@H](C)CC)C(=O)N[C@H](C(C)C)C(=O)N(C)[C@H](CC(C)C)C(=O)N[C@@H](C)C(=O)N[C@H](C)C(=O)N(C)[C@@H](CC(C)C)C(=O)N(C)[C@@H](CC(C)C)C(=O)N(C)[C@@H](C(C)C)C(=O)N1C | 
6 | 660 nM | C/C=C/C[C@@H](C)[C@@H](O)[C@H]1C(=O)N[C@@H](CCC)C(=O)N(C)CC(=O)N(C)[C@H](CC(C)C)C(=O)N[C@H](C(C)C)C(=O)N(C)[C@H](CC(C)C)C(=O)N[C@@H](C)C(=O)N[C@H](C)C(=O)N(C)[C@@H](CC(C)C)C(=O)N[C@@H](CC(C)C)C(=O)N(C)[C@@H](C(C)C)C(=O)N1C | 
7 | 1700 nM | CCCCCC[C@H]1C(=O)N[C@@H](CC)C(=O)N(C)CC(=O)N(C)[C@H](CC(C)C)C(=O)N[C@H](C(C)C)C(=O)N(C)[C@H](CC(C)C)C(=O)N[C@@H](C)C(=O)N[C@H](C)C(=O)N(C)[C@@H](CC(C)C)C(=O)N(C)[C@@H](CC(C)C)C(=O)N(C)[C@@H](C(C)C)C(=O)N1C | 
8 | 6400 nM | C/C=C/C[C@@H](C)[C@@H](O)[C@H]1C(=O)N[C@@H]([C@@H](C)O)C(=O)N(C)CC(=O)N(C)[C@H](CC(C)C)C(=O)N[C@H](C(C)C)C(=O)N(C)[C@H](CC(C)C)C(=O)N[C@@H](C)C(=O)N[C@H](C)C(=O)N(C)[C@@H](CC(C)C)C(=O)N(C)[C@@H](CC(C)C)C(=O)N[C@@H](C(C)C)C(=O)N1C | 
9 | 7600 nM | CCC[C@@H]1NC(=O)[C@H](CC(C)C)N(C)C(=O)[C@H](C(C)C)N(C)C(=O)[C@H](CC(C)C)N(C)C(=O)[C@H](CC(C)C)N(C)C(=O)[C@@H](C)NC(=O)[C@H](C)NC(=O)[C@@H](CC(C)C)N(C)C(=O)[C@H](C(C)C)NC(=O)[C@@H](CC(C)C)N(C)C(=O)CN(C)C1=O | 
10 | 2400 nM | C/C=C/C[C@@H](C)C[C@H]1C(=O)N[C@@H](CC)C(=O)N(C)CC(=O)N(C)[C@H](CC(C)C)C(=O)N[C@H](C(C)C)C(=O)N(C)[C@H](CC(C)C)C(=O)N[C@@H](C)C(=O)N[C@H](C)C(=O)N(C)[C@@H](CC(C)C)C(=O)N(C)[C@@H](CC(C)C)C(=O)N(C)[C@@H](C(C)C)C(=O)N1C | 
11 | 3800 nM | C/C=C/C[C@@H](C)[C@@H](O)[C@H]1C(=O)N[C@@H](CC)C(=O)N(C)CC(=O)N(C)[C@H](CC(C)C)C(=O)N[C@H](C(C)C)C(=O)N(C)[C@H](CC(C)C)C(=O)N[C@@H](C)C(=O)N[C@H](C)C(=O)N(C)[C@@H](CC(C)C)C(=O)N(C)[C@@H](CC(C)C)C(=O)N[C@@H](C(C)C)C(=O)N1C | 
12 | > 10000 nM | CC/C=C/C[C@@H](C)[C@@H](O)[C@H]1C(=O)N[C@@H](CC)C(=O)N(C)CC(=O)N(C)[C@H](CC(C)C)C(=O)N[C@H](C(C)C)C(=O)N(C)[C@H](CC(C)C)C(=O)N[C@@H](CC)C(=O)N[C@H](C)C(=O)N(C)[C@@H](CC(C)C)C(=O)N(C)[C@@H](CC(C)C)C(=O)N(C)[C@@H](C(C)C)C(=O)N1C | 
13 | 530 nM | C/C=C/C[C@@H](C)[C@@H](O)[C@H]1C(=O)N[C@@H](CC)C(=O)N(C)CC(=O)N(C)[C@H](CC(C)C)C(=O)N[C@H](C(C)C)C(=O)N(C)[C@H](CC(C)C)C(=O)N[C@@H](C)C(=O)N[C@H](C)C(=O)N[C@@H](CC(C)C)C(=O)N(C)[C@@H](CC(C)C)C(=O)N(C)[C@@H](C(C)C)C(=O)N1C | 
14 | 200 nM | C/C=C/C[C@@H](C)[C@@H](O)[C@H]1C(=O)N[C@@H](C)C(=O)N(C)CC(=O)N(C)[C@H](CC(C)C)C(=O)N[C@H](C(C)C)C(=O)N(C)[C@H](CC(C)C)C(=O)N[C@@H](C)C(=O)N[C@H](C)C(=O)N(C)[C@@H](CC(C)C)C(=O)N[C@@H](CC(C)C)C(=O)N(C)[C@@H](C(C)C)C(=O)N1C | 
15 | > 10000 nM | C/C=C/C[C@@H](C)[C@@H](O)[C@H]1C(=O)N[C@@H]([C@@H](C)O)C(=O)N(C)CC(=O)N[C@@H](C(C)C)C(=O)N[C@H](C(C)C)C(=O)N(C)[C@H](CC(C)C)C(=O)N[C@@H](C)C(=O)N[C@H](C)C(=O)N(C)[C@@H](CC(C)C)C(=O)N(C)[C@@H](CC(C)C)C(=O)N(C)[C@@H](C(C)C)C(=O)N1C | 
16 | 800 nM | C/C=C/C[C@@H](C)[C@@H](O)[C@H]1C(=O)N[C@@H]([C@@H](C)O)C(=O)N(C)CC(=O)N(C)[C@H](CC(C)C)C(=O)N[C@@H](CC(C)C)C(=O)N(C)[C@H](CC(C)C)C(=O)N[C@@H](C)C(=O)N[C@H](C)C(=O)N(C)[C@@H](CC(C)C)C(=O)N[C@@H](C)C(=O)N(C)[C@@H](C(C)C)C(=O)N1C | 
17 | > 10000 nM | C/C=C/C[C@@H](C)[C@@H](O)[C@H]1C(=O)N[C@@H](CC)C(=O)N(C)CC(=O)N(C)[C@H](CC(C)C)C(=O)N[C@H](C(C)C)C(=O)N[C@@H](CC(C)C)C(=O)N[C@@H](C)C(=O)N[C@H](C)C(=O)N(C)[C@@H](CC(C)C)C(=O)N(C)[C@@H](CC(C)C)C(=O)N(C)[C@@H](C(C)C)C(=O)N1C | 
18 | > 10000 nM | CC[C@@H]1NC(=O)[C@H](CC(C)C)N(C)C(=O)[C@H](C(C)C)N(C)C(=O)[C@H](CC(C)C)N(C)C(=O)[C@H](CC(C)C)N(C)C(=O)[C@@H](C)NC(=O)[C@H](C)NC(=O)[C@@H](CC(C)C)N(C)C(=O)[C@@H](C(C)C)NC(=O)[C@@H](CC(C)C)N(C)C(=O)CN(C)C1=O | 
19 | 4200 nM | CC(C)C[C@@H]1C(=O)N[C@@H](C(C)C)C(=O)N(C)[C@H](CC(C)C)C(=O)N[C@@H](C)C(=O)N[C@H](C)C(=O)N(C)[C@@H](CC(C)C)C(=O)N(C)[C@@H](CC(C)C)C(=O)N(C)[C@@H](C(C)C)C(=O)N(C)[C@@H](CC(C)C)C(=O)N[C@@H](C(C)C)C(=O)N(C)CC(=O)N1C | 
20 | > 10000 nM | CC[C@@H]1NC(=O)[C@H]([C@H](O)[C@H](C)C/C=C/CO)N(C)C(=O)[C@H](C(C)C)N(C)C(=O)[C@H](CC(C)C)N(C)C(=O)[C@H](CC(C)C)N(C)C(=O)[C@@H](C)NC(=O)[C@H](C)NC(=O)[C@@H](CC(C)C)N(C)C(=O)[C@@H](C(C)C)NC(=O)[C@@H](CC(C)C)N(C)C(=O)CN(C)C1=O | 
21 | 200 nM | C/C=C/C[C@@H](C)[C@@H](O)[C@H]1C(=O)N[C@@H](CCC)C(=O)N(C)CC(=O)N(C)[C@H](CC(C)C)C(=O)N[C@@H](CCC)C(=O)N(C)[C@H](CC(C)C)C(=O)NC(C)C(=O)N[C@H](C)C(=O)N(C)[C@@H](CC(C)C)C(=O)N(C)[C@@H](CC(C)C)C(=O)N(C)[C@@H](C(C)C)C(=O)N1C (stereo partly specified) | 
22 | > 10000 nM | C/C=C/C[C@@H](C)[C@@H](O)[C@H]1C(=O)N[C@@H](CC)C(=O)N(C)CC(=O)N[C@@H](C(C)C)C(=O)N[C@H](C(C)C)C(=O)N(C)[C@H](CC(C)C)C(=O)N[C@@H](C)C(=O)N[C@H](C)C(=O)N(C)[C@@H](CC(C)C)C(=O)N(C)[C@@H](CC(C)C)C(=O)N(C)[C@@H](C(C)C)C(=O)N1C | 
23 | 4000 nM | CC/C=C/C[C@@H](C)[C@@H](O)[C@H]1C(=O)N[C@@H](CC)C(=O)N(C)CC(=O)N(C)[C@@H](Cc2ccccc2)C(=O)N[C@H](C(C)C)C(=O)N(C)[C@H](CC(C)C)C(=O)N[C@@H](C)C(=O)N[C@H](C)C(=O)N(C)[C@@H](CC(C)C)C(=O)N(C)[C@@H](CC(C)C)C(=O)N(C)[C@@H](C(C)C)C(=O)N1C | 
24 | 1690 nM | CC[C@@H]1NC(=O)[C@H](CC2CCCCC2)N(C)C(=O)[C@H](C(C)C)N(C)C(=O)[C@H](CC(C)C)N(C)C(=O)[C@H](CC(C)C)N(C)C(=O)[C@@H](C)NC(=O)[C@H](C)NC(=O)[C@@H](CC(C)C)N(C)C(=O)[C@@H](C(C)C)NC(=O)[C@@H](CC(C)C)N(C)C(=O)CN(C)C1=O | 

Row | SMILES | IC20 [2] | also measured
25 | C/C=C/C[C@@H](C)[C@@H](O)[C@H]1C(=O)N[C@@H]([C@@H](C)O)C(=O)NCC(=O)N(C)[C@H](CC(C)C)C(=O)N[C@@H](CC(C)C)C(=O)N(C)[C@H](CC(C)C)C(=O)N[C@@H](C)C(=O)N[C@](O)(C(C)C)C(=O)N(C)[C@@H](CC(C)C)C(=O)N[C@@H](CC(C)C)C(=O)N(C)[C@@H](C(C)C)C(=O)N1C | 130 nM | 
26 | C/C=C/C[C@@H](C)[C@@H](O)[C@H]1C(=O)N[C@@H]([C@@H](C)O)C(=O)N(C)CC(=O)N(C)[C@H](CC(C)C)C(=O)N[C@@H](C(C)C)C(=O)N(C)[C@H](CC(C)C)C(=O)N[C@@H](C)C(=O)N[C@](O)(C(C)C)C(=O)N(C)[C@@H](CC(C)C)C(=O)N[C@@H](CC(C)C)C(=O)N(C)[C@@H](C(C)C)C(=O)N1C | 930 nM | 
